Columns and labels:
[1] = melting temperature; fluorescence melt of hairpins on a sequencing array, two-state fit, raised by 9.35 °C to match UV melts; conditions: sodium 0.088 M
Summary of the method: (§1)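 Cy3 fluorescence of library hairpins on a sequenced MiSeq flow cell, with annealed Cy3 and quencher oligos, was imaged in 50 mM Na-HEPES pH 8.0, 25 mM NaCl in 2.5 °C steps up to 60 °C. Signals were normalised to pre-quench Cy3 and to control variants. Melting temperature and folding enthalpy came from bootstrapped two-state fits, inverse-variance combined over four replicates. Fitted temperatures were raised by 9.35 °C to match UV melts.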

[2] = folding enthalpy; higher = less favourable; fluorescence melt of hairpins on a sequencing array, two-state fit; conditions: sodium 0.088 M
Summary of the method: as §1

GATCAAGGCGTTGATC ((((((....))))))
Tm [1]: 48.5 °C | folding enthalpy [2]: -35.8 kcal/mol

GATCAAGGGATTGATC ((((((....))))))
Tm [1]: 44.8 °C | folding enthalpy [2]: -26.9 kcal/mol

GATCAAGGTATTGATC ((((((....))))))
Tm [1]: 48.7 °C | folding enthalpy [2]: -35.2 kcal/mol

GATCAAGGTTTTGATC ((((((....))))))
Tm [1]: 45.1 °C | folding enthalpy [2]: -29.7 kcal/mol

GATCAAGTAGTTGATC ((((((....))))))
Tm [1]: 46.7 °C | folding enthalpy [2]: -31.6 kcal/mol

GATCAAGTCGTTGATC ((((((....))))))
Tm [1]: 48 °C | folding enthalpy [2]: -39.2 kcal/mol

GATCAAGTGATTGATC ((((((....))))))
Tm [1]: 47.3 °C | folding enthalpy [2]: -32.2 kcal/mol

GATCAAGTGCTTGATC ((((((....))))))
Tm [1]: 47.2 °C | folding enthalpy [2]: -41.2 kcal/mol

GATCAAGTTGTTGATC ((((((....))))))
Tm [1]: 45.1 °C | folding enthalpy [2]: -36.6 kcal/mol

GATCAATAATTGATC ((((((...))))))
Tm [1]: 40.3 °C | folding enthalpy [2]: -23.8 kcal/mol

GATCAATACCTTGATC ((((((....))))))
Tm [1]: 46.5 °C | folding enthalpy [2]: -34 kcal/mol

GATCAATACTTGATC ((((((...))))))
Tm [1]: 42 °C | folding enthalpy [2]: -30.4 kcal/mol

GATCAATAGTTTGATC ((((((....))))))
Tm [1]: 42.7 °C | folding enthalpy [2]: -30.6 kcal/mol

GATCAATATCTTGATC ((((((....))))))
Tm [1]: 42.6 °C | folding enthalpy [2]: -30.6 kcal/mol

GATCAATCACTTGATC ((((((....))))))
Tm [1]: 43.2 °C | folding enthalpy [2]: -29.9 kcal/mol

GATCAATCCATTGATC ((((((....))))))
Tm [1]: 49.7 °C | folding enthalpy [2]: -42.6 kcal/mol

GATCAATCGGTTGATC ((((((....))))))
Tm [1]: 44.4 °C | folding enthalpy [2]: -42 kcal/mol

GATCAATCTCTTGATC ((((((....))))))
Tm [1]: 43.2 °C | folding enthalpy [2]: -30.1 kcal/mol

GATCAATGCATTGATC ((((((....))))))
Tm [1]: 52.3 °C | folding enthalpy [2]: -65.6 kcal/mol

GATCAATTACTTGATC ((((((....))))))
Tm [1]: 44 °C | folding enthalpy [2]: -31.4 kcal/mol

GATCAATTATTGATC ((((((...))))))
Tm [1]: 43.8 °C | folding enthalpy [2]: -29.3 kcal/mol

GATCAATTCTTTGATC ((((((....))))))
Tm [1]: 47.8 °C | folding enthalpy [2]: -35.9 kcal/mol

GATCAATTTTTTGATC ((((((....))))))
Tm [1]: 47.3 °C | folding enthalpy [2]: -35.1 kcal/mol

GATCACAAACGTGATC ((((((....))))))
Tm [1]: 55.6 °C | folding enthalpy [2]: -33.2 kcal/mol

GATCACAAAGGTGATC ((((((....))))))
Tm [1]: 53.6 °C | folding enthalpy [2]: -32.8 kcal/mol

GATCACAAATGTGATC ((((((....))))))
Tm [1]: 55.5 °C | folding enthalpy [2]: -33.4 kcal/mol

GATCACAACGTGATC ((((((...))))))
Tm [1]: 61.3 °C | folding enthalpy [2]: -34.4 kcal/mol

GATCACAAGCGTGATC ((((((....))))))
Tm [1]: 56.6 °C | folding enthalpy [2]: -37.6 kcal/mol

GATCACAATAGTGATC ((((((....))))))
Tm [1]: 60.8 °C | folding enthalpy [2]: -38.3 kcal/mol

GATCACAATGGTGATC ((((((....))))))
Tm [1]: 55.3 °C | folding enthalpy [2]: -35.1 kcal/mol

GATCACACAGTGATC ((((((...))))))
Tm [1]: 58.8 °C | folding enthalpy [2]: -38.1 kcal/mol

GATCACACCAGTGATC ((((((....))))))
Tm [1]: 59 °C | folding enthalpy [2]: -38.6 kcal/mol

GATCACACCGGTGATC ((((((....))))))
Tm [1]: 57.3 °C | folding enthalpy [2]: -39.3 kcal/mol

GATCACACGAGTGATC ((((((....))))))
Tm [1]: 56.4 °C | folding enthalpy [2]: -43.6 kcal/mol

GATCACACGCGTGATC ((((((....))))))
Tm [1]: 58.5 °C | folding enthalpy [2]: -38.6 kcal/mol

GATCACACGGGTGATC ((((((....))))))
Tm [1]: 57.1 °C | folding enthalpy [2]: -35.5 kcal/mol

GATCACACTCGTGATC ((((((....))))))
Tm [1]: 57.4 °C | folding enthalpy [2]: -40.6 kcal/mol

GATCACAGCAGTGATC ((((((....))))))
Tm [1]: 59.5 °C | folding enthalpy [2]: -40.3 kcal/mol

GATCACAGCTGTGATC ((((((....))))))
Tm [1]: 59 °C | folding enthalpy [2]: -41.9 kcal/mol

GATCACATAAGTGATC ((((((....))))))
Tm [1]: 58.9 °C | folding enthalpy [2]: -39.3 kcal/mol

GATCACATGGGTGATC ((((((....))))))
Tm [1]: 56.4 °C | folding enthalpy [2]: -45.1 kcal/mol

GATCACATGGTGATC ((((((...))))))
Tm [1]: 61.1 °C | folding enthalpy [2]: -37 kcal/mol

GATCACATGTGTGATC ((((((....))))))
Tm [1]: 57.2 °C | folding enthalpy [2]: -43.2 kcal/mol

GATCACATTAGTGATC ((((((....))))))
Tm [1]: 59.2 °C | folding enthalpy [2]: -45 kcal/mol

GATCACCACGTGATC ((((((...))))))
Tm [1]: 58.9 °C | folding enthalpy [2]: -38.5 kcal/mol

GATCACCCAGTGATC ((((((...))))))
Tm [1]: 57.2 °C | folding enthalpy [2]: -38.1 kcal/mol

GATCACCCCTGTGATC ((((((....))))))
Tm [1]: 55.6 °C | folding enthalpy [2]: -47.6 kcal/mol

GATCACCCGAGTGATC ((((((....))))))
Tm [1]: 57 °C | folding enthalpy [2]: -41.3 kcal/mol

GATCACCCGCGTGATC ((((((....))))))
Tm [1]: 54.5 °C | folding enthalpy [2]: -48.3 kcal/mol

GATCACCCTTGTGATC ((((((....))))))
Tm [1]: 54.9 °C | folding enthalpy [2]: -43.7 kcal/mol

GATCACCGAGGTGATC ((((((....))))))
Tm [1]: 63.5 °C | folding enthalpy [2]: -46.8 kcal/mol

GATCACCGCAGTGATC ((((((....))))))
Tm [1]: 59 °C | folding enthalpy [2]: -40 kcal/mol

GATCACCTCAGTGATC ((((((....))))))
Tm [1]: 59.6 °C | folding enthalpy [2]: -42.3 kcal/mol

GATCACGAAAGTGAGATC ((((((....)))..)))
Tm [1]: 48.5 °C | folding enthalpy [2]: -17 kcal/mol

GATCACGAAAGTGATATC ((((((....)))..)))
Tm [1]: 50.5 °C | folding enthalpy [2]: -17.3 kcal/mol

GATCACGAAAGTGTTATC ((((((....)))..)))
Tm [1]: 28.4 °C | folding enthalpy [2]: -9.57 kcal/mol

GATCACGAGCGTGATC ((((((....))))))
Tm [1]: 59.1 °C | folding enthalpy [2]: -39.5 kcal/mol

GATCACGAGTGTGATC ((((((....))))))
Tm [1]: 56.3 °C | folding enthalpy [2]: -37.7 kcal/mol

GATCACGATCGTGATC ((((((....))))))
Tm [1]: 59.6 °C | folding enthalpy [2]: -47.4 kcal/mol

GATCACGCGAGTGATC ((((((....))))))
Tm [1]: 68.8 °C | folding enthalpy [2]: -33.8 kcal/mol

GATCACGCGGGTGATC ((((((....))))))
Tm [1]: 57.1 °C | folding enthalpy [2]: -32 kcal/mol

GATCACGCTGGTGATC ((((((....))))))
Tm [1]: 58.2 °C | folding enthalpy [2]: -42.5 kcal/mol

GATCACGGAAACGCGATC ((((.((....)).))))
Tm [1]: 48.2 °C | folding enthalpy [2]: -34.3 kcal/mol

GATCACGGAAACGTGGTC ((.((((....)))).))
Tm [1]: 53.8 °C | folding enthalpy [2]: -38.7 kcal/mol

GATCACGGAAGTGATC ((((((....))))))
Tm [1]: 68.9 °C | folding enthalpy [2]: -29.3 kcal/mol

GATCACGGTCGTGATC ((((((....))))))
Tm [1]: 60.7 °C | folding enthalpy [2]: -39.6 kcal/mol

GATCACGTCCGTGATC ((((((....))))))
Tm [1]: 61.1 °C | folding enthalpy [2]: -41.6 kcal/mol

GATCACTAAGTGATC ((((((...))))))
Tm [1]: 55.2 °C | folding enthalpy [2]: -33.9 kcal/mol

GATCACTAATGTGATC ((((((....))))))
Tm [1]: 55.1 °C | folding enthalpy [2]: -35.2 kcal/mol

GATCACTAGAGTGATC ((((((....))))))
Tm [1]: 56.4 °C | folding enthalpy [2]: -40.8 kcal/mol

GATCACTCACGTGATC ((((((....))))))
Tm [1]: 55.8 °C | folding enthalpy [2]: -41.5 kcal/mol

GATCACTCAGGTGATC ((((((....))))))
Tm [1]: 57.4 °C | folding enthalpy [2]: -37 kcal/mol

GATCACTCCAGTGATC ((((((....))))))
Tm [1]: 58.4 °C | folding enthalpy [2]: -30.5 kcal/mol

GATCACTCCCGTGATC ((((((....))))))
Tm [1]: 55.8 °C | folding enthalpy [2]: -47.2 kcal/mol

GATCACTCTAGTGATC ((((((....))))))
Tm [1]: 59.9 °C | folding enthalpy [2]: -40.4 kcal/mol

GATCACTCTCGTGATC ((((((....))))))
Tm [1]: 55.7 °C | folding enthalpy [2]: -41.8 kcal/mol

GATCACTCTGGTGATC ((((((....))))))
Tm [1]: 58.8 °C | folding enthalpy [2]: -39.8 kcal/mol

GATCACTGCCGTGATC ((((((....))))))
Tm [1]: 55.9 °C | folding enthalpy [2]: -44.5 kcal/mol

GATCACTGGAGTGATC ((((((....))))))
Tm [1]: 55.7 °C | folding enthalpy [2]: -48.7 kcal/mol

GATCACTGGTGTGATC ((((((....))))))
Tm [1]: 58 °C | folding enthalpy [2]: -36.7 kcal/mol

GATCACTTATGTGATC ((((((....))))))
Tm [1]: 56.7 °C | folding enthalpy [2]: -37.5 kcal/mol

GATCACTTCCGTGATC ((((((....))))))
Tm [1]: 56.5 °C | folding enthalpy [2]: -35.8 kcal/mol

GATCACTTGAGTGATC ((((((....))))))
Tm [1]: 56.1 °C | folding enthalpy [2]: -42.4 kcal/mol

GATCAGAAAGCTGATC ((((((....))))))
Tm [1]: 43 °C | folding enthalpy [2]: -31.6 kcal/mol

GATCAGAACCTGATC ((((((...))))))
Tm [1]: 46.7 °C | folding enthalpy [2]: -36.2 kcal/mol

GATCAGAAGTCTGATC ((((((....))))))
Tm [1]: 49 °C | folding enthalpy [2]: -30 kcal/mol

GATCAGACCCTGATC ((((((...))))))
Tm [1]: 47.7 °C | folding enthalpy [2]: -33.4 kcal/mol

GATCAGACCTCTGATC ((((((....))))))
Tm [1]: 48.4 °C | folding enthalpy [2]: -40.6 kcal/mol

GATCAGACGAAAGTCATC (((..(((....))))))
Tm [1]: 23.3 °C | folding enthalpy [2]: -9.11 kcal/mol

GATCAGAGCGCTGATC ((((((....))))))
Tm [1]: 49.1 °C | folding enthalpy [2]: -27.4 kcal/mol

GATCAGAGGCCTGATC ((((((....))))))
Tm [1]: 48.5 °C | folding enthalpy [2]: -34.6 kcal/mol

GATCAGAGGCTGATC ((((((...))))))
Tm [1]: 48.7 °C | folding enthalpy [2]: -32.9 kcal/mol

GATCAGATACCTGATC ((((((....))))))
Tm [1]: 48 °C | folding enthalpy [2]: -36.7 kcal/mol

GATCAGATATCTGATC ((((((....))))))
Tm [1]: 50.3 °C | folding enthalpy [2]: -47.9 kcal/mol

GATCAGATCCTGATC ((((((...))))))
Tm [1]: 48.2 °C | folding enthalpy [2]: -37 kcal/mol

GATCAGATCGCTGATC ((((((....))))))
Tm [1]: 48.9 °C | folding enthalpy [2]: -28.2 kcal/mol
